Results from ChEMBL document CHEMBL5724801, “EUbOPEN Chemogenomics Library - Multiplex” (2024).
Where “and” joins values, the source holds several entries; their conditions need not be identical. Equal entries are not always repeated.

Test system: U2OS
Test: Multiplex assay against U2OS
Type: toxicity, cell-based
Details: human
Procedure, shortened: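 Live cells were stained at seeding with Hoechst33342, BioTracker Green Microtubule Cytoskeleton Dye, MitoTracker Red and Annexin V Alexa Fluor 680. Following compound addition, they were imaged on a CQ1 microscope at 37°C and 5% CO2 and gated by CellPathfinder machine learning into Hoechst high-intensity objects or normal cells, with normal cells split into healthy, pyknosed or fragmented nuclei and pyknosed cells into mitotic or apoptotic. Tubulin, mitochondrial-mass and membrane-permeability phenotypes are per cents of healthy-nucleus cells.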

[1] = 12 h, 1 µM, compound concentration 1 uM
[2] = 12 h, 10 µM, compound concentration 10 uM
[3] = 24 h, 1 µM, compound concentration 1 uM
[4] = 24 h, 10 µM, compound concentration 10 uM
[5] = 48 h, 1 µM, compound concentration 1 uM
[6] = 48 h, 10 µM, compound concentration 10 uM

SMILES: CN(C)C/C=C/C(=O)Nc1ccc(C(=O)N2CCCC(Nc3ncc(Cl)c(-c4c[nH]c5ccccc45)n3)C2)cc1 (stereo unspecified)
- Population Apoptotic (%) [1]: 77% and 83%
- Population Fragmented Nuclei (%) [1]: 31% and 18%
- Population Healthy Nuclei (%) [1]: 60% and 77%
- Population Hoechst High Intensity Objects (%) [1]: 2% and 0%
- Population Membrane Permeable-Phenotype (%) [1]: 5% and 6%
- Population Mitochondria Different-Phenotype (%) [1]: 3% and 5%
- Population Mitotic Cells (%) [1]: 22% and 16%
- Population Normal (%) [1]: 97% and 99%
- Population Pyknosed Nuclei (%) [1]: 8% and 4%
- Population Tubulin-Different-Phenotype (%) [1]: 4% and 8%
- Total Cell Count [1]: 228 and 139
- Population Apoptotic (%) [2]: 80% and 75%
- Population Fragmented Nuclei (%) [2]: 31% and 25%
- Population Healthy Nuclei (%) [2]: 47% and 54%
- Population Hoechst High Intensity Objects (%) [2]: 5% and 2%
- Population Membrane Permeable-Phenotype (%) [2]: 33% and 23%
- Population Mitochondria Different-Phenotype (%) [2]: 40% and 42%
- Population Mitotic Cells (%) [2]: 20% and 25%
- Population Normal (%) [2]: 94% and 97%
- Population Pyknosed Nuclei (%) [2]: 20%
- Population Tubulin-Different-Phenotype (%) [2]: 49% and 37%
- Total Cell Count [2]: 233 and 121
- Population Apoptotic (%) [3]: 93% and 100%
- Population Fragmented Nuclei (%) [3]: 34% and 21%
- Population Healthy Nuclei (%) [3]: 53% and 67%
- Population Hoechst High Intensity Objects (%) [3]: 2% and 0%
- Population Membrane Permeable-Phenotype (%) [3]: 7% and 8%
- Population Mitochondria Different-Phenotype (%) [3]: 2%
- Population Mitotic Cells (%) [3]: 6% and 0%
- Population Normal (%) [3]: 97% and 99%
- Population Pyknosed Nuclei (%) [3]: 11%
- Population Tubulin-Different-Phenotype (%) [3]: 6% and 5%
- Total Cell Count [3]: 271 and 164
- Population Apoptotic (%) [4]: 87% and 97%
- Population Fragmented Nuclei (%) [4]: 39% and 31%
- Population Healthy Nuclei (%) [4]: 35%
- Population Hoechst High Intensity Objects (%) [4]: 9% and 5%
- Population Membrane Permeable-Phenotype (%) [4]: 22% and 21%
- Population Mitochondria Different-Phenotype (%) [4]: 33% and 28%
- Population Mitotic Cells (%) [4]: 12% and 2%
- Population Normal (%) [4]: 90% and 94%
- Population Pyknosed Nuclei (%) [4]: 25% and 32%
- Population Tubulin-Different-Phenotype (%) [4]: 29% and 17%
- Total Cell Count [4]: 239 and 135
- Population Apoptotic (%) [5]: 94% and 96%
- Population Fragmented Nuclei (%) [5]: 29% and 10%
- Population Healthy Nuclei (%) [5]: 60% and 77%
- Population Hoechst High Intensity Objects (%) [5]: 3%
- Population Membrane Permeable-Phenotype (%) [5]: 10% and 3%
- Population Mitochondria Different-Phenotype (%) [5]: 3%
- Population Mitotic Cells (%) [5]: 5% and 3%
- Population Normal (%) [5]: 96%
- Population Pyknosed Nuclei (%) [5]: 10% and 12%
- Population Tubulin-Different-Phenotype (%) [5]: 5% and 3%
- Total Cell Count [5]: 339 and 221
- Population Apoptotic (%) [6]: 100%
- Population Fragmented Nuclei (%) [6]: 50%
- Population Healthy Nuclei (%) [6]: 17% and 18%
- Population Hoechst High Intensity Objects (%) [6]: 15% and 9%
- Population Membrane Permeable-Phenotype (%) [6]: 47% and 26%
- Population Mitochondria Different-Phenotype (%) [6]: 27% and 19%
- Population Mitotic Cells (%) [6]: 0%
- Population Normal (%) [6]: 84% and 90%
- Population Pyknosed Nuclei (%) [6]: 32% and 31%
- Population Tubulin-Different-Phenotype (%) [6]: 38% and 23%
- Total Cell Count [6]: 251 and 157
